Test results from ChEMBL document CHEMBL1124685, “Synthesis, DNA-binding properties, and antitumor activity of novel distamycin derivatives” (J Med Chem, 1989).

How the values were obtained:
L1210/LPAM [1] = test: Tested in vivo for optimal non-toxic dose against L1210/LPAM cell line in CDF1 mice; assay type: ADME, organism-based; conditions: mouse
Method in brief: (§1)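 CDF1 mice inoculated intraperitoneally with 10⁵ L1210 or L1210/L-PAM cells per mouse, then treated intraperitoneally after tumor transplant. T/C % = median survival time of treated mice / median survival time of controls × 100. Activity criterion is T/C ≥ 125%. Optimal nontoxic dose (OD) is defined as a dose below LD10.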

L1210 [2] = test: Tested in vitro for the cytotoxicity as number of viable cells against L1210 cell line after 4 hr treatment and 48 hr incubation in drug-free medium at conc. of 10E-6; conditions: Mus musculus, L1210, 4 h treatment, 48 h drug-free incubation; read-out: ID50 (the source's name)
L1210/LPAM [3] = test: Median survival time of treated to the control was determined in L1210/LPAM cell line; assay type: functional, Mus musculus; method in brief: as §1
L1210 [4] = test: Median survival time of treated to the control mice with L1210 tumor cells; assay type: functional, Mus musculus; method in brief: as §1
[5] = Tested in vitro for the resistance index ratio (ID50) of L1210/LPAM to L1210 cell line; assay type: functional
Method in brief: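 Resistance index = ID50 (L1210/L-PAM) / ID50 (L1210), where ID50 is the dose inhibiting proliferation by 50%. Cells were exposed to drug for 4 h, then incubated 48 h in drug-free medium. Culture was RPMI 1640 with 10% fetal calf serum, glutamine and antibiotics, at 37 °C in 5% CO2.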

L1210 [6] = test: Tested in vivo for optimal non-toxic dose against L1210 cell line in CDF1 mice; assay type: ADME, organism-based; conditions: mouse; method in brief: as §1
HeLa = test: Tested in vitro for the dose inhibiting cell proliferation by 50% against HeLa cell line after 24 hr treatment at conc. of 10E-6; assay type: functional; conditions: Homo sapiens, read-out: ID50 (the source's name)
HEp-2 = test: Tested in vitro for the cytotoxicity as number of viable cells against Hep-2 cell line after 72 hr treatment at conc. of 10E-6; assay type: functional; conditions: Homo sapiens, HEp-2, 72 h; read-out: ID50 (the source's name)
Method in brief: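 Cytotoxicity read as number of viable cells. Hep-2 (MEM) received 72-h continuous drug treatment. L1210 and L1210/L-PAM (RPMI 1640) received 4-h treatment followed by 48-h incubation in drug-free medium. Media contained 10% fetal calf serum, glutamine, streptomycin and penicillin, at 37 °C in humidified 5% CO2.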

L1210/LPAM [7] = test: Tested in vitro for the cytotoxicity as number of viable cells against L1210/LPAM cell line after 4 hr treatment and 48 hr incubation in drug-free medium at conc. of 10E-6; conditions: Mus musculus, 48 h drug-free incubation, read-out: ID50 (the source's name)
L1210 [8] = test: Median survival time of treated to the control was determined in L1210 cell line; assay type: functional, Mus musculus; method in brief: as §1

## Cl.Cn1cc(NC(=O)c2cc(NC(=O)c3cc(N(CCCl)CCCl)cn3C)cn2C)cc1C(=O)NCCC(=N)N
L1210/LPAM [1]
  OD: 1.56 mg/kg
L1210 [2]
  IC50: 3530 nM
L1210/LPAM [3]
  T/C: 122%
L1210 [4]
  T/C: 138%
[5]
  Ratio: 1.3
L1210 [6]
  OD: 1.56 M
HeLa
  IC50: 1950 nM
HEp-2
  IC50: 1220 nM
L1210/LPAM [7]
  IC50: 4560 nM

## Cl.Cn1cc(NC(=O)c2cc(NC(=O)c3cc(NC(=O)c4cc(N(CCCl)CCCl)cn4C)cn3C)cn2C)cc1C(=O)NCCC(=N)N
L1210/LPAM [1]
  OD: 0.39 mg/kg
L1210 [2]
  IC50: 80 nM
L1210/LPAM [3]
  T/C: 167%
L1210 [4]
  T/C: 188%
[5]
  Ratio: 0.87
L1210 [6]
  OD: 0.39 mg/kg
HeLa
  IC50: 60 nM
HEp-2
  IC50: 100 nM
L1210/LPAM [7]
  IC50: 70 nM

## Cl.Cn1cc(NC(=O)c2cc(NC(=O)c3cc(NC(=O)c4cc(N(CCCl)CCCl)cs4)cn3C)cn2C)cc1C(=O)NCCC(=N)N
L1210/LPAM [1]
  OD: 1.56 mg/kg
L1210 [2]
  IC50: 1930 nM
L1210/LPAM [3]
  T/C: 111%
L1210 [4]
  T/C: 132%
[5]
  Ratio: 0.69
L1210 [6]
  OD: 1.56 mg/kg
HeLa
  IC50: 50 nM
HEp-2
  IC50: 90 nM
L1210/LPAM [7]
  IC50: 1320 nM

## N[C@@H](Cc1ccc(N(CCCl)CCCl)cc1)C(=O)O [MELPHALAN]
L1210/LPAM [1]
  OD: 10 mg/kg
L1210 [2]
  IC50: 1700 nM
L1210/LPAM [3]
  T/C: 104%
[5]
  Ratio: 7.7
L1210 [6]
  OD: 10 mg/kg
HeLa
  IC50: 1770 nM
HEp-2
  IC50: 980 nM
L1210/LPAM [7]
  IC50: 13100 nM
L1210 [8]
  T/C: 192%

## Cn1cc(NC(=O)c2cc(NC(=O)c3cc(NC=O)cn3C)cn2C)cc1C(=O)NCCC(=N)N [STALLIMYCIN]
L1210/LPAM [1]
  OD: 200 mg/kg
L1210 [2]
  IC50: 488000 nM
L1210/LPAM [3]
  T/C: 106%
L1210 [4]
  T/C: 113%
[5]
  Ratio: 0.7
L1210 [6]
  OD: 200 mg/kg
HeLa
  IC50: 48000 nM
HEp-2
  IC50: 97000 nM
L1210/LPAM [7]
  IC50: 343000 nM

## Cl.Cn1cc(NC(=O)c2cc(NC(=O)c3cc(NC(=O)c4ccc(N(CCCl)CCCl)cc4)cn3C)cn2C)cc1C(=O)NCCC(=N)N [TALLIMUSTINE CHLORIDE]
L1210/LPAM [1]
  OD: 3.12 mg/kg
L1210 [2]
  IC50: 1220 nM
L1210/LPAM [3]
  T/C: 144%
L1210 [4]
  T/C: 175%
L1210 [6]
  OD: 3.12 mg/kg
HeLa
  IC50: 20 nM
HEp-2
  IC50: 190 nM
L1210/LPAM [7]
  IC50: 360 nM
